In ChEMBL document CHEMBL1255250, “Microbicidal properties and cytocidal selectivity of rhesus macaque theta defensins” (Antimicrob Agents Chemother, 2008):
Active and inactive are the calls of the source. The calls are words filed in the database; no cut-off is given here.

Tests used:
Hs68 [1] = assay: Cytotoxicity against human HS68 cells at <=100 ug/ml by MTT assay in presence of 0.4% FBS; type: cell-based
Summary of the method: (§1)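 HS68 fibroblasts were grown in DMEM with 10% FBS and penicillin/streptomycin at 37°C and 5% CO2. Cells were seeded at 5 × 10^3 per well for 18 h. Medium was then switched to antibiotic-free DMEM with 0.4% or 10% FBS, as each line states, and peptide was added at 0–100 μg/ml for 1 h at 37°C. Wells were refed with growth medium and read by MTT in triplicate against no-peptide wells.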

[2] = Toxicity in human Erythrocyte assessed as hemolysis at 100 ug/ml in presence of 10% serum; type: cell-based
Summary of the method: (§2)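 Erythrocytes from EDTA-anticoagulated human donor blood were washed in PBS or PiBS containing 4 mM EDTA, then resuspended without EDTA at 2% (vol/vol). Cells were incubated with peptide (0.3–100 μg/ml final) for 1 h at 37°C, with or without 10% autologous serum. Supernatant A405 was expressed relative to 1% Nonidet P-40 lysis.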

[3] = Toxicity in human Erythrocyte assessed as concentration required to achieve 3% hemolysis; type: cell-based
Hs68 [4] = assay: Cytotoxicity against human HS68 cells at <=100 ug/ml by MTT assay in presence of 10% FBS; type: cell-based; summary of the method: as §1
Staphylococcus aureus [5] = assay: Microbicidal activity against Staphylococcus aureus 502a at 5 ug/ml in presence of <= 80 mM NaCl; type: functional, organism-based
Summary of the method: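 S. aureus in log phase was incubated with 5 μg/ml peptide in 10 mM PIPES, pH 7.4, containing increasing NaCl for 2 h at 37°C. Killing was determined by colony counting and expressed as a percentage of killing in buffer alone.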

[6] = target: Beta-galactosidase (Escherichia coli) (UniProt Q8VNN2); assay: Inhibition of Escherichia coli ML35 Beta-galactosidase assessed as inhibition of o-nitrophenyl-beta-d-galactopyranoside hydrolysis at 4 ug/ml
[7] = Selectivity index, ratio of MMC for Staphylococcus aureus 502a to hemolytic activity for human erythrocytes
Escherichia coli [8] = assay: Microbicidal activity against Escherichia coli ML35 assessed as induction of cytoplasmic membrane permeabilization at 1 ug/ml; type: functional, organism-based
Summary of the method: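 Log-phase E. coli ML35 (1–2 × 10^6 CFU/ml) was incubated with peptide (0–8 μg/ml final) in 10 mM PIPES, pH 7.4, containing 3 mM ONPG. ONPG hydrolysis was followed at 405 nm for 60 min. The rate was taken as the highest kinetic slope and corrected for peptide inhibition of β-galactosidase measured cell-free.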

[9] = Inhibition of beta-galactosidase in cell-free system assessed as inhibition of o-nitrophenyl-beta-d-galactopyranoside hydrolysis
Escherichia coli [10] = assay: Microbicidal activity against Escherichia coli ML35 in presence of 0.8 mM Magnesium ions; type: functional, organism-based
Summary of the method: (§3)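 Log-phase E. coli ML35 or C. albicans was incubated with increasing peptide concentrations in 10 mM PIPES, pH 7.4. The buffer contained 1.2 mM CaCl2 and 0.8 mM MgCl2, or no added divalent salts. Incubation was 2 h at 37°C, and survivors were counted as colonies.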

Staphylococcus aureus [11] = assay: Microbicidal activity against Staphylococcus aureus 502a using 10 mM Tris-HCl buffer in presence of 154 mM NaCl; type: functional, organism-based
Summary of the method: (§4)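 Log-phase S. aureus was exposed to increasing peptide concentrations for 2 h at 37°C. Buffer was 10 mM PIPES, Tris-HCl or sodium phosphate, pH 7.4, with or without 154 mM NaCl. Killing was read by colony counting.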

Candida albicans [12] = assay: Microbicidal activity against Candida albicans 16820 assessed as log reduction in microbial count at 10 ug/ml using PIPES buffer
Candida albicans [13] = assay: Microbicidal activity against Candida albicans 16820 in presence of 0.8 mM Magnesium ions; type: functional, organism-based; summary of the method: as §3
Escherichia coli [14] = assay: Microbicidal activity against Escherichia coli ML35 at 16 ug/ml in presence of 10% heat-inactivated human serum; type: functional, organism-based
Summary of the method: (§5)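 Human serum was heat-inactivated at 55°C for 30 min and clarified by centrifugation. E. coli was then exposed to a dose series of peptide in 10 mM PIPES, pH 7.4, with 10% of this serum. Killing was counted as colonies and expressed relative to incubations without serum.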

Hs68 [15] = assay: Cytotoxicity against human HS68 cells at 50 ug/ml by MTT assay in presence of 10% FBS; type: cell-based; summary of the method: as §1
Candida albicans [16] = assay: Microbicidal activity against Candida albicans 16820; type: functional
Summary of the method: (§6)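 Log-phase organisms (1–2 × 10^6 CFU/ml) were exposed to serially diluted peptide (0.05–10.0 μg/ml final) in 10 mM PIPES, pH 7.4, with 5 mM glucose for 2 h at 37°C. Aliquots were serially diluted 1:10 to 1:10^6 in Trypticase soy or Sabouraud broth and grown 24–48 h at 37°C. MMC was the lowest concentration giving 99.9% viability loss in at least two experiments.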

Escherichia coli [17] = assay: Microbicidal activity against Escherichia coli ML35 at <=8 ug/ml in presence of 10% heat-inactivated human serum; type: functional, organism-based; summary of the method: as §5
Staphylococcus aureus [18] = assay: Microbicidal activity against Staphylococcus aureus 502a using 10 mM PIPES buffer in presence of 154 mM NaCl; type: functional, organism-based; summary of the method: as §4
Staphylococcus aureus [19] = assay: Microbicidal activity against Staphylococcus aureus 502a; type: functional; summary of the method: as §6
Staphylococcus aureus [20] = assay: Microbicidal activity against Staphylococcus aureus 502a in presence of 0.8 mM Magnesium ions; type: functional, organism-based
Staphylococcus aureus [21] = assay: Microbicidal activity against Staphylococcus aureus 502a in presence of 1.2 mM Calcium ions; type: functional, organism-based
Staphylococcus aureus [22] = assay: Microbicidal activity against Staphylococcus aureus 502a using 10 mM sodium phosphate buffer in presence of 154 mM NaCl; type: functional, organism-based; summary of the method: as §4
Candida albicans [23] = assay: Microbicidal activity against Candida albicans 16820 using PIPES buffer in presence of NaCl; type: functional, organism-based
Summary of the method: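 Log-phase C. albicans was incubated with peptide in 10 mM PIPES, pH 7.4, supplemented with NaCl, for 2 h at 37°C. Survivors were plated on Sabouraud dextrose agar and counted after 18–24 h at 37°C.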

Hs68 [24] = assay: Cytotoxicity against human HS68 cells at 100 ug/ml in presence of 10% FBS by MTT assay; type: cell-based; summary of the method: as §1
[25] = Toxicity in human Erythrocyte assessed as hemolysis at 100 ug/ml; type: cell-based; summary of the method: as §2
Escherichia coli [26] = assay: Microbicidal activity against Escherichia coli ML35; type: functional; summary of the method: as §6
Escherichia coli [27] = assay: Microbicidal activity against Escherichia coli ML35 in presence of 1.2 mM Calcium ions; type: functional, organism-based; summary of the method: as §3

Sequence of Beta-galactosidase (Escherichia coli) (Q8VNN2 whole entry, looked up): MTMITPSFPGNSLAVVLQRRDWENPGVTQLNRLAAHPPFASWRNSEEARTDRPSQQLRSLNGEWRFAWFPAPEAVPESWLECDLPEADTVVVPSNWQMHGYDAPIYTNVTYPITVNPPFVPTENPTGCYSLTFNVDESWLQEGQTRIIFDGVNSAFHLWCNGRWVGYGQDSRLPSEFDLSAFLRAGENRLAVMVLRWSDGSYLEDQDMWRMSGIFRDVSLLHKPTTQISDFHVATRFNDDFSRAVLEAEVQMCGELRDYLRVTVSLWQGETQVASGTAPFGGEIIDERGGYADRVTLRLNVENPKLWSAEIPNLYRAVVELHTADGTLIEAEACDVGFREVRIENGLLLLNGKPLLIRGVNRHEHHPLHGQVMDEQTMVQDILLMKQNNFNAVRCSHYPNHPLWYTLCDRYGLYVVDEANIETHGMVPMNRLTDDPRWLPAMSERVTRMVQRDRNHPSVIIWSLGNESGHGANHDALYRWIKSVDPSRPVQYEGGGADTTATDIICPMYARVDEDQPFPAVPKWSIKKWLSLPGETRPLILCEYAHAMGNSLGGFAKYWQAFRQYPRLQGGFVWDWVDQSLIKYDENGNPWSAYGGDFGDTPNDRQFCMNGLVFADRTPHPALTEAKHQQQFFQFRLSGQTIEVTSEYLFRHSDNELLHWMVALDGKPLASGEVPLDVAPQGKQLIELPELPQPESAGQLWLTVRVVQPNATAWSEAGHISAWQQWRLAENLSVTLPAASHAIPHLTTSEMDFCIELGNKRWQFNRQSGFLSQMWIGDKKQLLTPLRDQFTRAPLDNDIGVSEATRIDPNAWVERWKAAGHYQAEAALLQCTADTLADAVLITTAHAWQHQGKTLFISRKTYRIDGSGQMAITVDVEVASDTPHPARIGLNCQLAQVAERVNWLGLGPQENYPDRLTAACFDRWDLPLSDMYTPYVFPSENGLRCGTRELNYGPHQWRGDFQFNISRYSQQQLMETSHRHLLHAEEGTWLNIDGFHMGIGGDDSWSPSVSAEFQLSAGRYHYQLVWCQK

**Q.** For `CC[C@H](C)[C@@H]1NC(=O)[C@@H]2CSSC[C@H](NC(=O)[C@H](CCCNC(=N)N)NC(=O)[C@@H]3CSSC[C@H](NC1=O)C(=O)N[C@@H]([C@@H](C)O)C(=O)N[C@@H](CCCNC(=N)N)C(=O)NCC(=O)N[C@@H](Cc1ccccc1)C(=O)N3)C(=O)N[C@@H](CC(C)C)C(=O)N[C@H]1CSSC[C@H](NC(=O)[C@H](C(C)C)NC(=O)CNC(=O)[C@H](CCCNC(=N)N)NC(=O)[C@H](CCCNC(=N)N)NC1=O)C(=O)N[C@@H](CCCNC(=N)N)C(=O)N2`, which Activity (Hs68 [1]) is on record?
**A.** The Activity was “Non-toxic”.

**Q.** What about the Activity [2] of the same compound?
**A.** Its Activity is “Non-toxic”.

**Q.** What about the Activity [3] of the same compound?
**A.** Its Activity is 5.5 µg/mL.

**Q.** What about the Activity (Hs68 [4]) of the same compound?
**A.** The Activity was “Non-toxic”.

**Q.** Which Activity (Staphylococcus aureus [5]) does the source give for `CC(C)C[C@H](NC(=O)[C@H](CCCNC(=N)N)NC(=O)CNC(=O)CNC(=O)[C@@H](N)CCCNC(=N)N)C(=O)N[C@H]1CSSC[C@@H](C(=O)N[C@H](C(=O)NCC(=O)N[C@@H](CCCNC(=N)N)C(N)=O)C(C)C)NC(=O)[C@H](C(C)C)NC(=O)[C@@H]2CSSC[C@H](NC(=O)[C@H](Cc3ccc(O)cc3)NC1=O)C(=O)N[C@@H](CCCNC(=N)N)C(=O)N[C@@H](CCCNC(=N)N)C(=O)N[C@@H](CCCNC(=N)N)C(=O)N[C@@H](Cc1ccccc1)C(=O)N2` here?
**A.** The Activity was “Active”.

**Q.** And the inhibition [6]?
**A.** Its inhibition is 36%.

**Q.** What about the “Selectivity Index” value [7] of the same compound?
**A.** The value was 2.

**Q.** And the Activity (Escherichia coli [8])?
**A.** The Activity was “Active”.

**Q.** What about the Activity (Hs68 [1]) of the same compound?
**A.** Its Activity is “Toxic”.

**Q.** What about the inhibition [9] of the same compound?
**A.** The inhibition was “Dose-dependent effect”.

**Q.** What about the Activity [2] of the same compound?
**A.** The Activity was “Toxic”.

**Q.** What about the Activity (Escherichia coli [10]) of the same compound?
**A.** Its Activity is “Active”.

**Q.** What about the Activity (Staphylococcus aureus [11]) of the same compound?
**A.** Its Activity is “Active”.

**Q.** What about the FC (Candida albicans [12]) of the same compound?
**A.** The FC was greater than 3.

**Q.** And the Activity (Candida albicans [13])?
**A.** Its Activity is “inactive”.

**Q.** What about the Activity (Escherichia coli [14]) of the same compound?
**A.** Its Activity is “Active”.

**Q.** What about the Activity (Hs68 [15]) of the same compound?
**A.** The Activity was “Toxic”.

**Q.** And the MMC (Candida albicans [16])?
**A.** The MMC was 0.8 µg/mL.

**Q.** What about the Activity (Escherichia coli [17]) of the same compound?
**A.** The Activity was “inactive”.

**Q.** What about the Activity (Staphylococcus aureus [18]) of the same compound?
**A.** Its Activity is “Active”.

**Q.** What about the Activity [3] of the same compound?
**A.** Its Activity is 0.8 µg/mL.

**Q.** And the MMC (Staphylococcus aureus [19])?
**A.** Its MMC is 0.4 µg/mL.

**Q.** What about the Activity (Staphylococcus aureus [20]) of the same compound?
**A.** Its Activity is “Active”.

**Q.** And the Activity (Staphylococcus aureus [21])?
**A.** Its Activity is “Active”.

**Q.** What about the Activity (Staphylococcus aureus [22]) of the same compound?
**A.** Its Activity is “Active”.

**Q.** What about the Activity (Candida albicans [23]) of the same compound?
**A.** Its Activity is “Active”.

**Q.** What about the Activity (Hs68 [24]) of the same compound?
**A.** The Activity was “Toxic”.

**Q.** What about the Activity [25] of the same compound?
**A.** Its Activity is “Toxic”.

**Q.** And the MMC (Escherichia coli [26])?
**A.** Its MMC is 1 µg/mL.

**Q.** What about the Activity (Escherichia coli [27]) of the same compound?
**A.** The Activity was “Active”.
